# Screening results: PubChem BioAssay, several laboratories
# Dynein cargo inh: inhibitors of GR-EGFP nuclear translocation, primary screen, dynein cargo transport inhibitor project, imaging, high-content, 3617.4 mouse cells; test concentration mostly 20 µM; stimulated with dexamethasone, 1 µM; stronger effect = lower value; z-score, hits read low; 0.47% of 220,000 active; AID 1381, 2008;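 active means plate z-score of nuclear minus cytoplasmic receptor signal below a set negative limit, without overly bright fluorescence or cell loss, cut at about -3.5 in these data, passing the limit was not always enough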;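 further: z-score of nuclear minus cytoplasmic ring GR-EGFP intensity difference per well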
#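 Also added: dexamethasone, 1.0 µM final. Medium: tet-free, stripped-serum medium. Detection: fixed, Hoechst-stained cells imaged at 10x for EGFP. Read-out: nuclear-to-cytoplasmic GR-EGFP distribution per well. Times: induction 48 h, compound 1 h, agonist 30 min.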
# Lmaj promast: Leishmania major promastigote growth inhibition, primary screen; inhibition, % at 10 µM; 9% of 200,000 active; AID 1063, 2008; Leishmania major promastigotes, resazurin fluorescence viability; in the data active means inhibition above about 50%;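 further: promastigotes grown with compound for 44 hours at 28 °C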
# UPR CHOP act: activators of apoptotic CHOP UPR arm, primary screen, cell-based, CHO-CHOP luciferase reporter, luminescence, uHTS. UPR activation; percent of tunicamycin response over DMSO baseline. activation, % at 10 µM. 0.34% of 330,000 active;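 active means at 10 µM dose, activation of 40% or more, normalized to positive control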;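 further: 100% = tunicamycin at 10 µg/mL and 0% = DMSO alone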
#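 Test system: CHO CHOP reporter cells. Input: 500 CHO-CHOP cells per well. Medium: F12 with 10% FBS. Technique: luciferase luminescence. Measure: percent activation relative to tunicamycin control. Dosing: 10 µM compound, 0.5% DMSO. Timing: 16-18 h cell attachment, then 6 h compound exposure, 37 °C.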
# XBP1 UPR activ: activators of adaptive XBP1 UPR arm, primary screen, cell-based, CHO-XBP1 luciferase reporter, luminescence, uHTS; IRE1-XBP1 UPR activation; percent of tunicamycin response, DMSO as zero; activation, % at 20 µM; 0.33% of 330,000 active;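 active means versus positive control, 20 µM dose yields 30% or more activation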;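 further: 100% = tunicamycin at 10 µg/mL and 0% = DMSO only wells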
#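 Test system: CHO-XBP1 luciferase reporter cells | Buffer or medium: Serum-containing F12 medium, 10% FBS | Schedule: 6 h compound exposure at 37 °C, 5% CO2 | Detection: Steady-Glo luciferase glow luminescence, 10 min after reagent addition | Read-out basis: Activation, % of tunicamycin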
# CHOP inhibitor: inhibitors of CHOP promoter induction, primary screen, cell-based, unfolded protein response, luciferase reporter; CHO-K1 CHOP-promoter luciferase, tunicamycin-induced, 15-18 h; inhibition, % at 10 µM; 3.8% of 220,000 active;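 active means compounds that reduced the stress-induced luciferase reporter signal by more than about 70% of percent inhibition, limit read from the data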;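 further: 0% = tunicamycin plus vehicle and 100% = wells without tunicamycin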
# T cruzi inh: inhibitors of intracellular T. cruzi growth, primary screen, luminescence, NIH3T3 host cells; AID 1885, 2009; T. cruzi beta-gal in NIH3T3, 90 h; inhibition, % (test concentration not listed); 1.4% of 300,000 active;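 active means mean inhibition across valid replicates above about 55%, limit read from the data; inconclusive means mean below that limit but half or more replicates reach it; inactive means mean below it, under half of replicates reach it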;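 further: signal also drops with host cell toxicity which is not excluded here; 0% = plate median of DMSO wells and 100% = zero luminescence signal; higher percent means less beta-gal luminescence so fewer parasites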
#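 compound dosing = single 50 nL compound addition per well in DMSO | material = NIH/3T3 host cells with β-galactosidase reporter T. cruzi | input = 5,000 host fibroblasts per well | timing = ≥90 h infection period, 3 h prior cell attachment | read-out basis = percent inhibition of parasite-derived β-gal signal | detection = GalScreen β-gal luminescence, detergent lysis, 60 min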
# * hit, by the source's call; ? = inconclusive; / = no result shown. This is one part of a sample in which hits are shown more often than they occur.
SMILES,Dynein cargo inh,Lmaj promast,UPR CHOP act,XBP1 UPR activ,CHOP inhibitor,T cruzi inh
COc1ccc(CNc2nc3ccccc3n2C(C)C)cc1,/,/,1,-2,/,3
Cc1cccc(C(=O)NNC(=O)c2ccccc2)c1,-0.35,28,2,1,-20,-15
CC(C)Cc1n[nH]c(=O)[nH]1,-1.5,-4,0,-1,83*,-6
CCc1cccc(NC(=O)CNC(=O)N2CC(=O)Nc3ccccc32)c1,/,/,3,-2,/,6
COc1cccc(C(=O)N2CCC(N3CC(C)OC(C)C3)CC2)c1 (configuration not stated),-0.21,73*,-3,-1,-25,-15
COc1ccc(CN(C)C(=O)Cc2c[nH]c3ccccc23)cc1,/,/,1,-1,/,-11
O=C(NCc1ccon1)C1CCC(=O)N(CCc2cccc(F)c2)C1 (configuration not stated),/,/,3,-2,/,-6
COC(=O)C(CCSC)NC(=O)c1cc2c(n(-c3ccc(C)cc3)c1=O)CCCC2=O (configuration not stated),0.56,48,-1,12,11,-2
Fc1cccc(Nc2nc(-c3ccncc3)nc3ccccc23)c1,0.18,61*,3,8,-10,37
CCn1c(SCC(=O)NCc2ccccc2)nnc1-c1ccccc1O,-0.74,-2,-2,-4,82*,-3
COc1cc(OC)cc(C(=O)OCc2cc3ccccc3[nH]c2=O)c1,-0.89,-4,0,5,85*,-18
CCc1nnc(NC(=O)C2Cc3ccccc3CN2S(=O)(=O)c2cccs2)s1 (configuration not stated),0.32,53*,7,3,7,-1
Cc1ccc(C2(c3ccccc3)NC(=O)N(CC(=O)NCc3ccccc3)C2=O)cc1C (configuration not stated),/,/,0,-1,/,/
CCc1ccc(OCC(O)CN2CCN(c3ccccc3)CC2)cc1 (configuration not stated),-0.34,94*,-2,-2,56,8
COc1ccc(/C=C/C(=O)OCc2cc(=O)n3c(n2)sc2ccccc23)cc1,-0.3,-4,1,-1,-16,-10
CC(C)(C)c1ccc(C(=O)NNc2cc(N3CCCCC3)nc(N3CCCCC3)n2)cc1,-0.45,11,2,0,46,93*
Cc1cc2cc(CN(Cc3cccs3)C(=S)NCc3ccco3)c(=O)[nH]c2cc1C,0.63,88*,-1,-4,21,19
O=c1cc(CCl)nc2sc3ccccc3n12,-0.62,41,3,1,-77,61*
Clc1ccc(OCCN2CCCCC2)c(Cl)c1,-0.049,99*,-1,2,40,23
COc1ccc(C2C(C#N)=C(N)Oc3c2ccc2cccnc32)cc1OC (configuration not stated),-0.33,5,-1,4,-4,-37
Cc1cc(C)nc(SCC(=O)N2CCc3ccccc32)n1,/,/,4,1,/,-8
CCOc1ccc(OCC)c(NC(=O)CN2CCN(c3ccc(C)cc3C)CC2)c1,1.1,7,0,-2,0,65*
[Li+],/,/,/,/,31,/
O=C(NCc1cccnc1)C1CCN(S(=O)(=O)c2cc([N+](=O)[O-])ccc2Cl)CC1,/,/,1,-2,/,/
Cc1cc(C)cc(NS(=O)(=O)c2ccc(NC(=S)Nc3ccccc3)cc2)c1,-0.78,82*,2,1,-3,-18
SMILES,Dynein cargo inh,Lmaj promast,UPR CHOP act,XBP1 UPR activ,CHOP inhibitor,T cruzi inh
O=C(NC(=S)Nc1ccc(CN2CCOCC2)cc1)c1ccco1,0.53,/,6,5,-9,-2
CC1CCN(CC(=O)Nc2ccc(N3CCCCCC3)cc2)CC1,0.15,78*,-1,6,29,15
COCCn1c(SCC(=O)N2CC(=O)Nc3ccccc32)nc2ccccc2c1=O,1.3,-6,0,1,-6,-9
CCOC(=O)c1ccc(Oc2nc(NC)nc(Nc3ccccc3)n2)cc1,2.2,97*,4,5,53,23
CCOC(=O)C1CCN(C(=O)c2ccc3c(c2)C(=O)N(c2ccccc2C)C3=O)CC1,/,/,2,1,/,-9
COc1cc(Cl)c(CN2CCCC(CO)(Cc3cccc(Cl)c3)C2)cc1OC (configuration not stated),/,/,-1,-3,/,36
CCN(CC)C(=O)N1CCN(c2c([N+](=O)[O-])c(=O)oc3ccccc23)CC1,/,/,2,1,/,/
Cc1ccc(Cl)cc1N1CCN(C(=O)Cc2csc(Nc3nc(=S)[nH]c4ccccc34)n2)CC1,-0.8,14,6,14,84*,34
COc1cc(CN2CCN(c3ccc(C)cc3)CC2)cc([N+](=O)[O-])c1O,-0.39,86*,1,-1,3,11
CC(C)c1cc(C(N)=O)c(NC(=O)c2cccc(COc3ccc(Cl)cc3)c2)s1,0.85,96*,-6,-5,19,42
O=C1c2ccccc2CN1Cc1ccccc1,/,/,0,-3,/,3
Cc1cc(C)nc(Nc2n[nH]c(-c3ccc(C(C)(C)C)cc3)n2)n1,-0.26,35,7,3,77*,30
COc1ccc(CCC(=O)N2CCCc3ccccc32)cc1,/,/,3,0,/,11
OC(COc1ccccc1Cl)CN1CCN(CC(O)COc2ccccc2Cl)CC1 (configuration not stated),-0.66,88*,-1,-2,29,-16
O=C(CC(c1ccccc1)c1ccccc1O)NCc1ccccc1Cl (configuration not stated),0.89,51*,-1,-3,13,-6
Cc1ccc2c(Cn3cc(C(F)(F)F)cc(Cl)c3=O)cc(=O)oc2c1,-0.35,52*,1,-5,21,-17
COc1ccc(Br)cc1/C=C/C(=O)c1ccc(NC(C)=O)cc1,-3.5*,100*,/,/,-20,/
O=C(OCc1ccc(F)cc1)c1ccc2c(c1)-c1ccccc1C2=O,-0.13,-7,4,0,46,-18
COc1ccc(C2=NN(CCC(=O)NCc3ccc4c(c3)OCO4)C(=O)CC2)cc1,-0.76,54*,0,2,10,-3
